Hits are enriched below; roughly 3.1% of the tested compounds scored in any of these assays.
LEDGF integ inh: blockers of LEDGF/p75-dependent integrase strand transfer – biochemical, TR-FRET, high throughput, primary screen; HIV-1 integrase (with human LEDGF/p75); TR-FRET IN-LEDGF/p75 DNA integration, Eu/Cy5; inhibition, % at 3.7 µM; 370,000 compounds, 0.64% hits; AID 743269, 2014;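 active = inhibition above the screen-wide mean plus 3 SD, cut at about 13% in these data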;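 also: signal is the Cy5 over europium emission ratio at 671 and 618 nm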
MBD2 inh: inhibitors of MBD2 binding to methylated DNA, primary screen, biochemical, TR-FRET, DNA-binding domain, human; Methyl-CpG-binding domain protein 2 (Homo sapiens), Q9UBB5; MBD2 binding to methylated oligonucleotide; inhibition, % at 4.4 µM; 370,000 compounds, 0.31% hits; AID 686964, 2013; in the data active = inhibition above about 13%
Target sequence (Q9UBB5 whole entry, looked up, the tested form may be a part): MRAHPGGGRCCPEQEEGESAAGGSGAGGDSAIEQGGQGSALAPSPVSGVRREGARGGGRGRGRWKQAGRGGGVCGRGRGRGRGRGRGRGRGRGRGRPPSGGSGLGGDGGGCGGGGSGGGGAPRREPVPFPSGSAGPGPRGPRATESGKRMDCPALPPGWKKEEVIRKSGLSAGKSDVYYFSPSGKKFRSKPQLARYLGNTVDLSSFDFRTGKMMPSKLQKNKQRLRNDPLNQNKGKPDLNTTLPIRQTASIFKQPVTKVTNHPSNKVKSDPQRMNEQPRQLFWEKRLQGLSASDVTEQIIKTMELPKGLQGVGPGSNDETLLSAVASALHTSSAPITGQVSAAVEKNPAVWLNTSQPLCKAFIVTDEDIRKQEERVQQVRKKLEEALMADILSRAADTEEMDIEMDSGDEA
RBBP9 inhibitor: human RBBP9 inhibitors, primary screen, biochemical, fluorescence polarization, FP-Rh probe, HTS; Serine hydrolase RBBP9 (Homo sapiens), O75884; recombinant RBBP9; inhibition, % at 7.94 µM; 220,000 compounds, 0.2% hits; AID 1515, 2009;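 active = inhibition above the campaign mean of all tested compounds plus 3 SD, cut at about 14% in these data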
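System: RBBP9 protein | Quantity: 2.5 µM RBBP9 dispensing solution, before mixing | Reagent: FP-Rh probe, 375 nM dispensing solution | Timing: Enzyme-compound preincubation 30 min, then probe labeling 45 min, 25 °C | Measured by: Fluorescence polarization | Read-out: % inhibition | Replication: One well per compound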
ABHD5-PLIN5 inh: ABHD5-PLIN5 interaction inhibitors, primary screen, cell lysate, split luciferase complementation, luminescence | 360,000 compounds, 0.78% hits | Split G. princeps luciferase complementation, 4 h | inhibition, % at 4 µM;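 active = inhibition above the mean inhibition across every tested compound plus 3 SD, cut at about 22% in these data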
UHRF1 binding: UHRF1 methylated DNA binding inhibitors, primary screen, counter-screen for MBD2 inhibitor project, biochemical, TR-FRET, human UHRF1, single concentration; E3 ubiquitin-protein ligase UHRF1 (Homo sapiens), Q96T88; UHRF1 binding to methylated oligo; inhibition, % at 4.4 µM; 370,000 compounds, 0.75% hits; in the data active = inhibition above about 21%;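 also: UHRF1 SRA domain binding a hemimethylated CpG hairpin DNA probe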
PRMT1 FP inh: PRMT1 methyltransferase inhibitors, primary screen, biochemical, fluorescence polarization. Protein arginine N-methyltransferase 1 (Homo sapiens), Q99873. recombinant PRMT1, activity-based probe fluorescence polarization. inhibition, % at 2.79 µM. 370,000 compounds, 1.3% hits;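 active = inhibition above about 21% made by adding two undisclosed values, limit read from the data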
IN multimer act: HIV-1 IN multimer formation enhancers, counter-screen for LEDGF/p75 integration inhibitor project, biochemical, TR-FRET. activation, % at 7.7 µM. shares compounds with LEDGF integ inh. TR-FRET HIV-1 integrase multimerization. AID 1053131, 2014. 2,000 compounds, 17% hits; in the data active = activation above about 8.9%
TRFRET interf: TR-FRET optical interference artefacts, confirmation, artefact control for LEDGF/p75-dependent integration inhibitor project, biochemical, HIV-1 IN multimerization; TR-FRET optical interference counterscreen; shares compounds with LEDGF integ inh; 2,000 tested, under 10 active; AID 1053135, 2014; inhibition, % at 7.7 µM;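 active = inhibition above the mean over all tested compounds plus 3 SD, which no compound reached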
IN-LEDGF confirm: inhibitors of HIV-1 IN-LEDGF/p75 DNA integration, confirmation, biochemical, TR-FRET; 2,000 compounds, 36% hits; inhibition, % at 3.7 µM; TR-FRET LEDGF/p75-dependent HIV-1 integration; shares compounds with LEDGF integ inh; in the data active = inhibition above about 14%
Of the large screens only hits and unclear results are named; the others gave an inactive call (follow-up assays come after a bar, where shown).

Cc1nnc(N/N=C\c2ccc(-c3cccc(C(=O)O)c3)o2)n1N	LEDGF integ inh 53 | IN multimer act inactive | TRFRET interf inactive | IN-LEDGF confirm inactive
C[C@H](CO)N1C[C@H](C)[C@@H](CN(C)C(=O)Nc2ccc(F)cc2)Oc2cc(Br)ccc2S1(=O)=O	none (no result: RBBP9 inhibitor)
O=C(Cc1nnc(NC(=O)c2ccccc2)s1)N/N=C\c1ccc(O)c(O)c1	LEDGF integ inh 16 (no result: RBBP9 inhibitor) | IN multimer act 35 | TRFRET interf inactive | IN-LEDGF confirm 50
COc1ccccc1CNc1ccc2c(c1)OC[C@H](CC(C)C)NS2(=O)=O	LEDGF integ inh 20.3 (no result: RBBP9 inhibitor, ABHD5-PLIN5 inh) | IN multimer act inactive | TRFRET interf inactive | IN-LEDGF confirm inactive
COc1ccccc1CCn1cnc(-c2ccc(OC)c(OC)c2)c1CC(C)C	none (no result: RBBP9 inhibitor, ABHD5-PLIN5 inh)
COCC(=O)N1CCC(Oc2ccc(C(=O)N3CCCCCC3)cc2)CC1	LEDGF integ inh 28 (no result: RBBP9 inhibitor) | IN multimer act inactive | TRFRET interf inactive | IN-LEDGF confirm inactive
CC(=O)Nc1cc2nc3ccccc3oc-2cc1=O	none (no result: RBBP9 inhibitor, ABHD5-PLIN5 inh)
CCOc1ccc(-n2c(SCC(=O)Nc3ccc(S(=O)(=O)Nc4nccs4)cc3)nnc2-c2ccc(C(C)(C)C)cc2)cc1	none (no result: RBBP9 inhibitor, ABHD5-PLIN5 inh)
COc1cccc(CNC(=O)CSc2ccc(-c3ccco3)nn2)c1	none
O=C(NC1CC1)c1sc2cc(F)ccc2c1Cl	LEDGF integ inh 21 (no result: RBBP9 inhibitor) | IN multimer act inactive | TRFRET interf inactive | IN-LEDGF confirm inactive
O=c1cc(-c2ccc(Br)cc2)[nH][nH]1	none
O=C1c2nc3cc(-c4ccco4)[nH]n3c(=O)c2CN1C1CCCCC1	LEDGF integ inh 17.9, PRMT1 FP inh 23.3 | IN multimer act inactive | TRFRET interf inactive | IN-LEDGF confirm inactive
O=c1cc(-c2ccc(O)c(O)c2)oc2cc(O)c(C3OC(CO)C(O)C(O)C3O)c(O)c12 (stereo not drawn)	LEDGF integ inh 46 | IN multimer act 73 | TRFRET interf inactive | IN-LEDGF confirm 91
Oc1cc(NCc2ccc(F)cc2)cc2cccnc12	none (no result: RBBP9 inhibitor)
CCCN1CCS(=O)(=O)N(Cc2cn(Cc3ccc(F)cc3)nn2)C(C(=O)OC)C1 (stereo not drawn)	none (no result: RBBP9 inhibitor, ABHD5-PLIN5 inh)
O=C(O)c1cc(-c2ccco2)nn1-c1cccc(Cl)c1	LEDGF integ inh 14.9, UHRF1 binding 28.4 | IN multimer act inactive | TRFRET interf inactive | IN-LEDGF confirm inactive
C[n+]1c(-c2ccccc2)cc2c(=Cc3ccc([N+](=O)[O-])cc3)c3ccccc3n21	LEDGF integ inh 25 (no result: RBBP9 inhibitor) | IN multimer act inactive | TRFRET interf inactive | IN-LEDGF confirm 48
C[C@@H]1OC(C2CCCCC2)N(C)[C@H]2C[C@H]3c4cc(-c5ccc6c(c5)OCO6)ccc4CCN3C[C@@H]12 (stereo partly drawn)	none (no result: RBBP9 inhibitor, ABHD5-PLIN5 inh)
S=C(Nc1ccc2nsnc2c1)N1CCCCC1	LEDGF integ inh 17 | IN multimer act inactive | TRFRET interf inactive | IN-LEDGF confirm inactive
CN1CCN(c2ccc3c(c2)Oc2ccccc2CN(Cc2cn(Cc4cccc(C(F)(F)F)c4)nn2)S3(=O)=O)CC1	none (no result: RBBP9 inhibitor, ABHD5-PLIN5 inh)

Screens deposited in PubChem BioAssay by The Scripps Research Institute Molecular Screening Center.
